Source: PubChem BioAssay (The Scripps Research Institute Molecular Screening Center)
The list is not random: actives were taken first. Their share in the collection is about 1.4%.
Fh CTSL1 inh = counter-screen for PFM18AAP inhibitors: inhibitors of F. hepatica cathepsin L1. recombinant F. hepatica cathepsin L1, Z-Leu-Arg-MCA fluorescence. inhibition, % at 5.96 µM. actives 0.49% (n = 300,000). AID 1906;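 active means inhibition above the mean of all tested compounds plus 3 SD, set per screening campaign, cut at about 17% in these data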;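 further: 0% = plate median of test compound wells and 100% = 1 µM Z-Phe-Ala-diazomethylketone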
ZTA counter = ZTA (EBV) inhibition in EBNA-1 counter-screen. P03206. ZTA-DNA binding, fluorescence polarization. inhibition, % at 11 µM. actives 0.15% (n = 320,000); in the data active means inhibition above about 33%
Target sequence (P03206 whole entry, looked up): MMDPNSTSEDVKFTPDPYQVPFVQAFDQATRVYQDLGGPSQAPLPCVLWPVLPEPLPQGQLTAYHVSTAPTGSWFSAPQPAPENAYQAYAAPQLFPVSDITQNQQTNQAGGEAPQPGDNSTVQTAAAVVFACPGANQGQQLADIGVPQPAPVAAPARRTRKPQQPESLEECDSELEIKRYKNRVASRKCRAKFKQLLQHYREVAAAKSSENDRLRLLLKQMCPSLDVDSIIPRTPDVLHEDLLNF
HCV NS3 hel inh = blocks Hepatitis C virus NS3 helicase unwinding | NS3 helicase DNA unwinding, Cy5 molecular beacon fluorescence | AID 1800 | actives 0.56% (n = 290,000) | inhibition, % at 10.9 µM;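 active means inhibition above the mean of all tested compounds plus 3 SD, set per campaign, cut at about 35% in these data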;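 further: 0% = DMSO wells and 100% = thioflavine S control wells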
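System: Hepatitis C virus NS3 helicase domain fragment enzyme | Reagent: Annealed dual-labelled DNA beacon duplex, ATP-started | Compound dosing: 10.9 µM single point, 0.8% DMSO | Incubation: 1 h reaction at 25 °C, ATP-initiated | Technique: Cy5 fluorescence | Evaluation: Percent inhibition from t60/t0 fluorescence ratio | Benchmarks: Low DMSO, high thioflavine S at 110 µM | Replication: Singlicate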
EBNA-1 inh = blocks EBNA-1 binding to DNA. EBNA-1 DNA binding, fluorescence polarization. inhibition, % at 14.8 µM. actives 0.34% (n = 300,000). AID 1950; in the data active means inhibition above about 28%
NS3 hel confirm = HCV NS3 helicase inhibition, confirmation assay; shares compounds with HCV NS3 hel inh; NS3 helicase DNA unwinding, Cy5 molecular beacon fluorescence; inhibition, % at 10.9 µM; actives 31% (n = 1,600); AID 1943;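 active means inhibition above the mean of all tested compounds plus 3 SD, cutoff set per campaign, cut at about 36% in these data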
FID counter trip = counter-screen for HCV NS3 helicase inhibitors: DNA intercalator displacement. actives 4% (n = 1,600). shares compounds with HCV NS3 hel inh. inhibition, % at 7.9 µM. DNA fluorescent intercalator displacement, fluorescence; in the data active means inhibition above about 37%;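 further: 0% = vehicle and 100% = reference compound; higher means more displacement of ethidium bromide from the DNA hairpin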
ZTA inh confirm = EBV ZTA DNA binding inhibition, confirmation | shares compounds with ZTA counter | Zta-ZRE DNA binding, fluorescence polarization | inhibition, % at 11.1 µM | actives 30% (n = 320);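 active means mean inhibition across triplicate runs above the hit threshold derived for the original primary screen, cut at about 33% in these data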;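 further: 0% = Zta with DMSO and 100% = wells lacking Zta protein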
EBNA1 counter = blocks EBNA-1 DNA binding in ZTA counter-screen; AID 2362; inhibition, % at 14.8 µM; 320 tested, under 10 active; shares compounds with ZTA counter; fluorescence polarization; call rule not given here
The depositor's hits bear a star; nt = no result given; + = active, no number.

SMILES	Fh CTSL1 inh	ZTA counter	HCV NS3 hel inh	EBNA-1 inh	NS3 hel confirm	FID counter trip	ZTA inh confirm	EBNA1 counter
CCOc1ccccc1N1C(=O)NC(=O)C(CCc2ccncc2)(CCc2ccncc2)C1=O	-3	19	19	-7	nt	nt	nt	nt
CCCCOP(=O)(OCCCC)/C(C#N)=C(/C)O	-2	+	0	-6	nt	nt	0	-8
Cc1cccc(Cn2cc(C=O)c3ccccc32)c1	1	-3	6	4	nt	nt	nt	nt
CCOC(=O)Cn1cc([N+](=O)[O-])nc1[N+](=O)[O-]	18*	4	4	5	nt	nt	nt	nt
CCOc1ccccc1-n1c(O)c(C=Nc2ccc(N(CC)CC)cc2)c(=O)[nH]c1=O	2	37*	54*	0	-7	-12	5	0
O=C(N/N=C/c1c(O)n(CCc2ccccc2)c(=O)[nH]c1=O)c1ccncc1	5	10	13	-5	nt	nt	nt	nt
CC[n+]1c(/C=C/C=C/c2ccc(N(C)C)cc2)sc2ccccc21	0	164*	48*	105*	107*	36	nt	nt
O=c1[nH]c(=O)n(-c2ccccc2)c(O)c1N=Nc1ccc(Br)cc1	1	-4	5	-1	nt	nt	nt	nt
Oc1c(Br)cc(Br)cc1CN1CCN(Cc2ccccc2)CC1	1	0	-18	2	nt	nt	nt	nt
CCN(CC)c1ccc(N=Cc2c(O)n(-c3ccccc3)c(=O)[nH]c2=O)cc1	1	38*	16	10	nt	nt	1	-4
O=c1[nH]c2ccccc2c(=O)n1-c1ccc(Cl)cc1Cl	3	35*	-2	3	nt	nt	6	-2
